Assay results taken from ChEMBL document CHEMBL1141763, “Limnophilaspiroketone, a highly oxygenated phenolic derivative from Limnophila geoffrayi” (J Nat Prod, 2005).

Molecular target: NAD(P)H dehydrogenase [quinone] 1 (Homo sapiens) (UniProt P15559)
Assay: Induction of quinone reductase
In short: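 Quinone reductase induction measured in cultured mouse Hepa 1c1c7 hepatoma cells, following a previously described method. Activity is reported as CD, the concentration that doubles QR induction, in µg/mL.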

NAD(P)H dehydrogenase [quinone] 1 (Homo sapiens), sequence (P15559 whole entry): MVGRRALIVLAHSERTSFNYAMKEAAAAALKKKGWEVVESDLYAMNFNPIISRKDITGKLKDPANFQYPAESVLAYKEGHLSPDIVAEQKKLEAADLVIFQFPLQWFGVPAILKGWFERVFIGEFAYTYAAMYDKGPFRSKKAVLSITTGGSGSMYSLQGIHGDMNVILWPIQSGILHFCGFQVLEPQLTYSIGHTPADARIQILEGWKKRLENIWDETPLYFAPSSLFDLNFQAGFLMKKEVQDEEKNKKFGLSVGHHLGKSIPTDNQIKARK

SMILES	CD [µg/mL]
COc1c(OC)c(O)c2c(=O)cc(-c3ccc(O)cc3)oc2c1O	> 20
COc1ccc(-c2cc(=O)c3c(O)c(OC)c(O)c(OC)c3o2)cc1	> 20
COc1ccc(-c2cc(=O)c3c(O)c(OC)c(OC)c(OC)c3o2)cc1	> 20
C=C(C)[C@@H]1CC[C@]2(C(=O)O)CC[C@]3(C)[C@H](CC[C@@H]4[C@@]5(C)CC[C@H](O)C(C)(C)[C@@H]5CC[C@]43C)[C@@H]12	> 20
CC1(C)CC[C@]2(C(=O)O)CC[C@]3(C)C(=CC[C@@H]4[C@@]5(C)CC[C@H](O)[C@@](C)(CO)[C@@H]5CC[C@]43C)[C@@H]2C1	> 20
COC(=O)[C@@]1(O)C(OC)=C(OC)C(=O)[C@]12OC(c1ccc(O)cc1)=CC2=O	> 20
CC(C)=CCC/C(C)=C\CC/C(C)=C\Cc1cc(C(=O)O)ccc1O	> 20
C[C@@H]1CC[C@]2(C(=O)O)CC[C@]3(C)C(=CC[C@@H]4[C@@]5(C)CC[C@H](O)[C@](C)(CO)[C@@H]5CC[C@]43C)[C@@H]2[C@]1(C)O	> 20
CC1(C)CC[C@]2(C(=O)O)CC[C@]3(C)C(=CC[C@@H]4[C@@]5(C)CC[C@H](O)C(C)(C)[C@@H]5[C@H](O)C[C@]43C)[C@@H]2C1	> 20
